# An excerpt weighted towards active compounds, which were near 1.3% of everything screened.
# PfG6PD inh = PfG6PD enzyme inhibitors, primary screen, biochemical, fluorescence intensity, uHTS | inhibition, % at 20 µM | PfGluPho enzyme, NADPH resazurin-diaphorase fluorescence | AID 504690, 2011 | 350,000 compounds, 0.78% hits;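 active = inhibition reaching at least a set limit at 20 µM in the primary screen, cut at about 59% in these data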;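 also: 0% = DMSO wells with substrate and 100% = DMSO wells lacking glucose-6-phosphate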
# HKDC1 inh = HKDC1 hexokinase inhibitors, primary screen, biochemical, fluorescence, uHTS. AID 493160, 2011. inhibition, % at 20 µM. recombinant HKDC1, G6PDH/diaphorase resazurin coupled fluorescence. 340,000 compounds, 0.16% hits. Q2TB90;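 active = inhibition above about 35% when tested at 20 µM, limit read from the data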;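 also: plate controls were DMSO wells with enzyme for no effect and DMSO wells lacking enzyme for full effect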
# Target sequence (Q2TB90 whole entry, looked up): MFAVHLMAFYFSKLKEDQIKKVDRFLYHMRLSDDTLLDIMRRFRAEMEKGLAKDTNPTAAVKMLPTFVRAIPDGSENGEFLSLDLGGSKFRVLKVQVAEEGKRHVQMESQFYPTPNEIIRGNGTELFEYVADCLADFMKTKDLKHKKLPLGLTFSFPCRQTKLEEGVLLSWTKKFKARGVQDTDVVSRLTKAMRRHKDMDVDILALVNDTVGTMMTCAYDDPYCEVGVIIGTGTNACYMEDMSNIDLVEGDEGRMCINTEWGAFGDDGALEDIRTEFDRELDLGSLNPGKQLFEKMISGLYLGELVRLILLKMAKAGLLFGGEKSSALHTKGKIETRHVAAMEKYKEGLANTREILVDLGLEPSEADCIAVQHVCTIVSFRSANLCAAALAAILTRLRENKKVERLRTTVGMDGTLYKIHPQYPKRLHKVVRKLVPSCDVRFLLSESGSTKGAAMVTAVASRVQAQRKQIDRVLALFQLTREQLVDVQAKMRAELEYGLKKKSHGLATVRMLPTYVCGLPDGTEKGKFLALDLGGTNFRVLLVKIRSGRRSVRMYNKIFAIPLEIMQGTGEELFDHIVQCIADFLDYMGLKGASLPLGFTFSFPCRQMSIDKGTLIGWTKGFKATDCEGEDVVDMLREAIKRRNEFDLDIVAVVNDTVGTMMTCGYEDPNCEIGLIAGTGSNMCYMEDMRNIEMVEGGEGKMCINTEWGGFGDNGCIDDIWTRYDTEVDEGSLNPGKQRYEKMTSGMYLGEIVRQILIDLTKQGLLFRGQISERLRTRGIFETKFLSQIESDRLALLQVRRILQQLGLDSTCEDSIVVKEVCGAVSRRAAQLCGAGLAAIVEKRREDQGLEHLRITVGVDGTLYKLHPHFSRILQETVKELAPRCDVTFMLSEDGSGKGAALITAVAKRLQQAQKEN
#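 Test system: HK5 enzyme. Quantity: 5 µg/mL HK5 final. Reagent: glucose and ATP substrates. Schedule: 90 min reaction incubation at room temperature, dark. Technique: resazurin-to-resorufin fluorescence via G6PDH and diaphorase coupling, 525/613 nm. Control set: DMSO wells with and without enzyme mix.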
# Diaph inh CS = diaphorase inhibitors and chemical oxidizers, primary screen, counter-screen for diaphorase-coupled primary assays, biochemical, uHTS, resorufin fluorescence; diaphorase resazurin-to-resorufin fluorescence, NADH, 16 min; bacterial (C. kluyveri) enzyme, not human; 190,000 compounds, 0.69% hits; inhibition, % at 20 µM;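 active = primary screen inhibition at 20 µM above a set limit, cut at about 50% in these data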;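 also: plate controls were DMSO with full reaction for no effect and wells lacking NADH for full effect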
#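 System: Diaphorase enzyme from Clostridium kluyveri | Amount: Enzyme working solution with 0.14 U/mL diaphorase | Benchmarks: No-NADH positive control and DMSO neutral control | Signal: Fluorescence of resorufin formed from resazurin, Ex 544/Em 590 nm | Schedule: 16-min room-temperature incubation before reading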
# Tb hexokinase = Trypanosoma brucei hexokinase 1 inhibitors, primary screen, biochemical, G6PDH-coupled NADH absorbance, MLSCN library | inhibition, % at 10 µM | 220,000 compounds, 0.11% hits | recombinant TbHK1, G6PDH-coupled NADH A340 | hexokinase 1 [Trypanosoma brucei] | AID 1430, 2008;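 active = inhibition of 50% or more in the single-dose primary screen; inactive = inhibition below 50%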
# G6PDH counter-1 = L. mesenteroides G6PDH inhibitors, counter-screen for G6PDH-coupled screening assays, biochemical, Leuconostoc mesenteroides enzyme; Purified L. mesenteroides G6PDH, diaphorase/resazurin coupled fluorescence, 45 min; inhibition, % at 5 µM; AID 1020, 2008; 200,000 compounds, 0.12% hits; glucose-6-phosphate dehydrogenase [Leuconostoc mesenteroides]; in the data active = inhibition above about 50%
# G6PDH counter-2 = Leuconostoc G6PDH inhibition, confirmation, counter-screen for TbHK1 inhibitor project, biochemical, DPI cherry-picked compounds, single concentration; shares compounds with Tb hexokinase; purified G6PDH, NADH absorbance, 1 h; inhibition, % at 10 µM; 210 compounds, 7% hits;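 active = at least 50% inhibition in the glucose-6-phosphate dehydrogenase coupled counterscreen; inconclusive = no clear call, values can overlap the other calls; inactive = inhibition below 50%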
# TbHK1 confirm = TbHK1 inhibitor retest, confirmation, biochemical, DPI cherry-picked primary actives | recombinant TbHK1, G6PDH-coupled NADH A340 absorbance | shares compounds with Tb hexokinase | inhibition, % at 10 µM | 210 compounds, 10% hits | AID 2560, 2010;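 active = inhibition of at least 50% in both of the two screening runs; inconclusive = at least 50% in one run, below 50% in the other; inactive = inhibition below 50% in both runs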;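 also: 0% and 100% set by the maximum and minimum signal control wells on each plate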
# HKDC1 act conf2 = HKDC1 hexokinase activators, confirmation, biochemical, single concentration. shares compounds with HKDC1 inh. recombinant HKDC1, G6PDH/diaphorase resazurin fluorescence; hits give low values. inhibition, % at 20 µM. 740 compounds, 14% hits. AID 504708, 2011;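 active = inhibition at or below a set negative limit, negative inhibition meaning the enzyme was activated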
# PfGluPho conf = PfG6PD inhibitors, hit retest, confirmation, biochemical, fluorescence intensity, single concentration; 2,400 compounds, 34% hits; recombinant PfGluPho, NADPH-diaphorase-resazurin fluorescence; inhibition, % at 20 µM; shares compounds with PfG6PD inh;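 active = inhibition of at least 50% at 20 µM in any single replicate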;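 also: 0% = DMSO with substrate and 100% = DMSO lacking glucose-6-phosphate substrate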
# Diaph ctr 10uM = diaphorase inhibitors and chemical oxidizers, confirmation, counter-screen for P. falciparum G6PD inhibitor project, biochemical, fluorescence intensity, 10 µM NADPH; inhibition, % at 20 µM; diaphorase-coupled resazurin reduction, NADPH 10 uM; 820 compounds, 39% hits; shares compounds with PfG6PD inh;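 active = average inhibition reaching 50% or more with the compound at 20 µM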;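 also: resorufin red fluorescence formed as diaphorase reduces resazurin using NADPH; 0% = DMSO with enzyme and 100% = DMSO without enzyme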
# Diaph ctr 30uM = diaphorase inhibitors and chemical oxidizers, confirmation, counter-screen for P. falciparum G6PD inhibitor project, biochemical, fluorescence intensity, 30 µM NADPH; Diaphorase/resazurin coupled assay, resorufin fluorescence; 820 compounds, 29% hits; inhibition, % at 20 µM; shares compounds with PfG6PD inh; AID 504863, 2011;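 active = inhibition averaging 50% or more, tested at 20 µM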;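 also: 0% = DMSO with enzyme and 100% = DMSO wells lacking diaphorase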
# Starred values were filed as active, the others as inactive; ? = inconclusive; . = no result shown.
SMILES,PfG6PD inh,HKDC1 inh,Diaph inh CS,Tb hexokinase,G6PDH counter-1,HKDC1 act conf2,others
Nc1cccc(-c2nc3ccccc3[nH]2)c1,5,3,1,-5,1,.,
O=c1c2ccccc2sn1-c1nccs1,112*,0,51*,72*,2,.,G6PDH counter-2=-12;TbHK1 confirm=74*;PfGluPho conf=115*;Diaph ctr 10uM=-25;Diaph ctr 30uM=-24
O=C(O)CCNc1cc(N2CCN(C(=O)c3ccco3)CC2)c2noc3c2c1C(=O)c1ccccc1-3,80*,39*,.,.,.,14,PfGluPho conf=24
O=C1CSC(=Nc2ccccc2Cl)N1,7,-9,21,12,13,.,
Cc1ccccc1NC(=O)c1ccc([N+](=O)[O-])o1,17,1,6,-3,2,.,
O=C1S/C(=C/c2ccc(N3CCOCC3)o2)C(=O)N1Cc1c(F)cccc1Cl,48,10,20,-9,8,.,
Cn1nc(-c2ccccn2)nc2c(=O)n(C)c(=O)nc1-2,113*,29,.,70*,.,.,G6PDH counter-2=?;TbHK1 confirm=41;PfGluPho conf=89*;Diaph ctr 10uM=98*;Diaph ctr 30uM=103*
Cc1ccc(N(CC(O)CN2CCCC2)S(=O)(=O)c2ccc(C)cc2)cc1 (centres undefined),4,4,11,10,3,.,
S=C(Nc1ccc(Cl)cc1Cl)Nn1cnnc1,47,4,14,-5,17,.,PfGluPho conf=-24
NS(=O)(=O)c1ccc(N/N=C/c2ccc(O)cc2O)c([N+](=O)[O-])c1,1,1,.,-14,.,.,
CCOc1ccc2c(ccc(/C=C/c3cc(C)c4cccnc4c3O)[n+]2C)c1,92*,46*,.,.,.,8,PfGluPho conf=40
O=C(NNC(=S)Nc1ccc(Cl)c(Cl)c1)c1ccccn1,-8,-57,-10,-20,-9,-74*,
O=C1C(SCCO)=C(SCCO)C(=O)c2ccccc21,119*,72*,.,.,.,84,PfGluPho conf=107*;Diaph ctr 10uM=87*;Diaph ctr 30uM=84*
O=C(CN(c1ccccc1)S(=O)(=O)c1ccccc1)NCCSCc1ccco1,19,5,16,2,8,.,
Cc1ccc(-c2nc(N)s[n+]2-c2ccccc2)cc1,110*,-6,27,98*,7,.,G6PDH counter-2=14;TbHK1 confirm=95*;PfGluPho conf=56*;Diaph ctr 10uM=-35;Diaph ctr 30uM=-23
CC(=O)Nc1cccc(NC(=O)CSc2nc(=O)n(CCN3CCOCC3)c3c2CCCC3)c1,-6,-1,.,.,.,.,
COC(=O)C1CCN(C(=O)COC(=O)C2CCN(S(=O)(=O)c3ccc4c(c3)OCCO4)CC2)CC1,-1,-16,.,.,.,.,
O=c1c2ccccc2sn1-c1ccccc1,112*,-3,9,81*,-2,.,G6PDH counter-2=-16;TbHK1 confirm=84*;PfGluPho conf=114*;Diaph ctr 10uM=-4;Diaph ctr 30uM=-16
Cc1ccc(S(=O)(=O)N2CCC(C(=O)N3CCN(Cc4ccccc4)CC3)CC2)cc1,6,-6,12,-4,-14,.,
Nc1cccc(-n2nnnc2CN2CCOCC2)c1,19,-11,9,24,-4,.,
Cc1cc2c(N)cccc2nn1,100*,35*,44,0,52*,4,PfGluPho conf=4
COCc1cc(SC2CCCCC2)nc(C)n1,-17,46*,5,1,8,-28,
COc1ccc(C2=CC3=C(Br)C(=O)C(C)(O)C(=O)C3=CO2)cc1 (centres undefined),22,34,.,-7,.,-5,
Cc1ccccc1-n1sc2cc(F)ccc2c1=O,114*,4,10,55*,6,.,G6PDH counter-2=-2;TbHK1 confirm=79*;PfGluPho conf=114*;Diaph ctr 10uM=-12;Diaph ctr 30uM=-25
O=C(NCc1ccccn1)c1cc(S(=O)(=O)N2CCN(c3ccccc3)CC2)ccc1Cl,5,73*,19,5,4,-3,
SMILES,PfG6PD inh,HKDC1 inh,Diaph inh CS,Tb hexokinase,G6PDH counter-1,HKDC1 act conf2,others
COc1ccc(/C=N/NC(=O)c2cc(C)n(-c3ccccc3)c2C)cc1OC,-12,8,19,-23,-13,.,
O=C(O)CSc1cc(NS(=O)(=O)c2cccc([N+](=O)[O-])c2)c2ccccc2c1O,106*,59*,.,63*,.,48,G6PDH counter-2=74*;TbHK1 confirm=62*;PfGluPho conf=89*;Diaph ctr 10uM=51*;Diaph ctr 30uM=41
Cc1ccc(NC(=O)CN2C(=O)CC(C)S(=O)(=O)c3ccccc32)cc1 (centres undefined),12,0,.,.,.,.,
NS(=O)(=O)c1ccc(N/N=C/c2ccc(O)c(O)c2O)c([N+](=O)[O-])c1,87*,36*,.,67*,.,-11,G6PDH counter-2=-41;TbHK1 confirm=15;PfGluPho conf=70*;Diaph ctr 10uM=5;Diaph ctr 30uM=-3
Cc1ccc(OCCC(=O)N2CCN(c3ccc(O)cc3)CC2)cc1,58,-3,.,-18,.,.,
CNc1nc(-c2ccccc2)[n+](-c2ccc(C)cc2)s1,108*,19,26,61*,21,.,G6PDH counter-2=17;TbHK1 confirm=85*;PfGluPho conf=107*;Diaph ctr 10uM=-25;Diaph ctr 30uM=-13
O=C(NC1=C(NC2CCS(=O)(=O)C2)C(=O)c2ccccc2C1=O)c1ccccc1 (centres undefined),104*,53*,72*,-2,51*,69,PfGluPho conf=95*;Diaph ctr 10uM=98*;Diaph ctr 30uM=90*
O=C(CCNS(=O)(=O)c1ccc(Cl)cc1)Nc1ccncc1,-13,-6,.,.,.,.,
Nc1ccc(S(=O)(=O)c2cc(O)c3ccccc3c2O)cc1,103*,55*,.,.,.,69,PfGluPho conf=70*;Diaph ctr 10uM=33;Diaph ctr 30uM=19
CCN(CC)S(=O)(=O)c1cccc(C(=O)N/N=C(\C)c2ccc(O)cc2O)c1,-34,-43,16,-3,-15,-19,
CC1COCC(C)N1C1=C(Cl)C(=O)c2ccccc2C1=O (centres undefined),75*,38*,.,.,.,43,PfGluPho conf=64*;Diaph ctr 10uM=28;Diaph ctr 30uM=24

# Compound activity as filed in PubChem.
